TDP2 absorb: blocks human TDP2 phosphodiesterase activity | 370,000 tested, 0.34% active | recombinant TDP2, T5PNP hydrolysis, p-nitrophenol absorbance 415 nm | inhibition, % at 12.8 µM;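 active means inhibition above the mean of all tested compounds plus 3 SD, set per campaign, cut at about 25% in these data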;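 further: 0% = DMSO with enzyme and 100% = buffer with substrate but no TDP2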
Target sequence (O95551 whole entry, looked up): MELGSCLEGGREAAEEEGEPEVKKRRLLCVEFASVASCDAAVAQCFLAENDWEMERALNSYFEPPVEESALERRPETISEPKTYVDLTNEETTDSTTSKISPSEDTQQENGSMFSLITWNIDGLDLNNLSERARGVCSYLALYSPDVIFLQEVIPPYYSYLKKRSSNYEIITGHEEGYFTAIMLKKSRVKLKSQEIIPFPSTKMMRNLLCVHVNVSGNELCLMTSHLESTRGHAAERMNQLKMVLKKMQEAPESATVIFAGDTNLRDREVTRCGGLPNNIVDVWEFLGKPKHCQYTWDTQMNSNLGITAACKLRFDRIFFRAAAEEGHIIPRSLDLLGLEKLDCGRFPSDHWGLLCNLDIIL
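Evaluation: % inhibition relative to enzyme-containing and enzyme-free wells. Material: recombinant human TDP2. Benchmarks: enzyme-free and DMSO wells. Timing: enzyme reaction with compound for 2 h at 37 °C. Compound dosing: 12.8 µM only. Measured by: p-Nitrophenol epi absorbance. Reagent: T5PNP substrate at 5 mM, a TopII-DNA adduct mimic. Replication: single well per compound.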
UHRF1 MBD2 ctr: blocks human UHRF1 binding to methylated DNA; Q96T88; UHRF1 binding to methylated oligo, TR-FRET; inhibition, % at 4.4 µM; 370,000 tested, 0.75% active;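 further: UHRF1 SRA domain binding a hemimethylated CpG hairpin DNA probe; 0% = median of test compound wells and 100% = reference inhibitor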
LEDGF integ inh: blocks HIV-1 LEDGF/p75-dependent DNA integration. TR-FRET IN-LEDGF/p75 DNA integration, Eu/Cy5. inhibition, % at 3.7 µM. 370,000 tested, 0.64% active;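 active means inhibition above the screen-wide mean plus 3 SD, cut at about 13% in these data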;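 further: signal is the Cy5 over europium emission ratio at 671 and 618 nm; 0% = plate median of compound wells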
MBD2 inh: inhibitors of human MBD2 binding to methylated oligonucleotide; TR-FRET; inhibition, % at 4.4 µM; 370,000 tested, 0.31% active; in the data active means inhibition above about 13%
UHRF1 ctr MBD2: inhibits human UHRF1 binding to methylated oligonucleotide, MBD2 counter-screen | inhibition, % at 4.4 µM | shares compounds with MBD2 inh | 1,000 tested, 25% active | TR-FRET | AID 720530;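 further: UHRF1 SRA domain binding a labeled hemimethylated CpG hairpin DNA; 0% = vehicle only and 100% = reference inhibitor with vehicle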
MBD2 DBD conf: MBD2-DBD methyl-DNA binding inhibition, TR-FRET confirmation; shares compounds with MBD2 inh; TR-FRET MBD2-DBD binding to methylated oligonucleotide; inhibition, % at 4.4 µM; 1,000 tested, 26% active; in the data active means inhibition above about 14%
The depositor's hits bear a star; nt = no result shown. Most compounds without a hit are left out; they make up all but 1.6% or so of the library. Unless noted, no stated cut-off is given here; in the data, active means inhibition above about 21%; inactive means the rest.

SMILES | TDP2 absorb | UHRF1 MBD2 ctr | LEDGF integ inh | MBD2 inh | UHRF1 ctr MBD2 | MBD2 DBD conf
COc1ccc(OCc2cc(C(=O)NC(C)Cc3cccnc3)no2)c(Cl)c1 (stereo not given) | 0 | -2 | -3 | -6 | nt | nt
C=C(C)C(=O)Nc1cccc(C2=NOC3(C2)C[C@@H](C(N)=O)N(C(=O)c2cc([N+](=O)[O-])cc([N+](=O)[O-])c2C)C3)c1 (stereo not given in full) | -8 | 34* | 9 | 18* | 24* | 12
Cn1c(SCc2ccc(Cl)cc2)nnc1-c1ccc2nonc2c1 | 3 | 4 | -2 | 21* | 7 | 3
c1ccc(Oc2ncnc3ccccc23)cc1 | -4 | 0 | -6 | 21* | 2 | 2
NC(=O)SCC(=O)Nc1ccccc1C(=O)O | 0 | 0 | -3 | 2 | nt | nt
NC(=S)N=Nc1c(O)[nH]c2ccc(F)cc12 | 1 | -12 | 0 | -11 | nt | nt
Cc1ccc(C(=O)NC2CCS(=O)(=O)C2)cc1S(=O)(=O)N1CCOCC1 (stereo not given) | 5 | -1 | -3 | 4 | nt | nt
CCCC(=O)Nc1ccc(NC(=O)CCc2ccccc2)cn1 | -5 | 4 | -3 | 69* | 7 | 5
S=C(c1ccc[nH]1)N1CCOCC1 | -9 | -1 | -2 | -2 | nt | nt
O=C1CN=C(Nc2ccccc2)N1Cc1cccs1 | -1 | -1 | 2 | 35* | 3 | 2
c1ccc(CN2CCN(c3nc(-c4ccccn4)nc4ccccc34)CC2)cc1 | -7 | -4 | 2 | -5 | nt | nt
O=C(OC1CC2CC1[C@H]1CCCCN1C2=O)N1CCN(c2ccccc2)CC1 (stereo not given in full) | 4 | 0 | -1 | -1 | nt | nt
COc1ccc(-c2oc3ncnc(NCCCN(C)C)c3c2-c2ccc(OC)cc2)cc1 | -4 | 5 | 2 | 15* | 14 | 10
CC1CCCN(C(=O)Cn2nnc(-c3ccc(F)cc3)n2)C1 (stereo not given) | -2 | 1 | -1 | 5 | nt | nt
CCC[C@H]1COCCS(=O)(=O)N1Cc1ccccc1 | -12 | -2 | -2 | -2 | nt | nt
CC(C)c1ccc(NC2CCCN(C(=O)CCN3Cc4ccccc4C3=O)C2)cc1 (stereo not given) | 3 | 3 | 1 | 0 | nt | nt
C[C@H](CO)N1C[C@H](C)[C@@H](CN(C)Cc2ccc(-c3ccccc3)cc2)Oc2c(NC(=O)c3ccncc3)cccc2C1=O | -1 | -1 | 2 | -9 | nt | nt
CCOc1ccc(N=Nc2c(C)noc2C)cc1 | 0 | 26* | 3 | 18* | 12 | 2
O=C(O)c1cc(C(=O)O)c(-c2ccccc2)c(C(=O)O)c1 | 4 | -1 | -1 | -2 | nt | nt
COc1cccc(CNS(=O)(=O)c2ccc(-n3cnnn3)c(C)c2)c1 | -10 | 4 | 0 | 2 | nt | nt
CCCCOCCCNS(=O)(=O)Cc1ccccc1 | -6 | 0 | -1 | 20* | 3 | 1
O=C(CCN1C(=O)/C(=C\c2ccccc2Cl)SC1=S)N1CCN(c2ccccc2)CC1 | -5 | 4 | -4 | 2 | nt | nt
CCOc1cc(C2NC(=O)NC(c3ccccc3)=C2C(=O)c2ccccc2)c(Br)cc1OCC(=O)O (stereo not given) | -4 | -1 | 1 | -6 | nt | nt
O=C(COC(=O)C1CC1)NC(=O)c1ccccc1 | -22 | 23* | 7 | 16* | 6 | 2
Nc1nccc(SCc2ccccc2)n1 | -13 | 3 | -5 | 5 | nt | nt
SMILES | TDP2 absorb | UHRF1 MBD2 ctr | LEDGF integ inh | MBD2 inh | UHRF1 ctr MBD2 | MBD2 DBD conf
O=C(Nc1ccc(N2CCN(Cc3ccccc3Cl)CC2)cc1)c1cccnc1 | 0 | 0 | -3 | 15* | 6 | 4
CC(=O)Nc1ccccc1O | 2 | -2 | 0 | -4 | nt | nt
CCN(CC)S(=O)(=O)c1ccc(N2CCOCC2)c(NC(=O)c2nn(C)c(=O)c3ccccc23)c1 | 5 | 0 | -7 | 14* | 7 | 5
CC12CCC(C(N)=O)(c3nc4ccccc4nc31)C2(C)C (stereo not given) | 16 | 19 | 1 | 13* | 8 | 3
CN(Cc1c(O)ccc2c1oc(=O)c1ccccc12)C1CCCCC1 | -12 | 19 | 6 | 20* | 2 | 10
CCOC(=O)c1cnc2c(cnn2C)c1NCc1ccc(OC)cc1 | -5 | 19 | -3 | 44* | 11 | 11
CCOC(=O)[C@]12CCC=C1N(Cc1ccco1)C(=O)[C@H](CC(=O)N1CCC(c3ccccc3)CC1)C2 | -5 | 10 | -1 | 15* | 7 | 10
Cc1ccc(CN2C(=O)C3CCCN3c3ncccc32)cc1 (stereo not given) | -7 | -2 | -2 | 52* | 5 | 3
CCOc1cc(NC(=S)NCc2ccco2)c(OCC)cc1NC(=O)CC(C)C | -9 | 2 | -5 | 3 | nt | nt
COC(=O)[C@]12C[C@H](CC(=O)NCc3cccc(C(F)(F)F)c3)C(=O)N(Cc3cccc4ccccc34)C1=C[C@H](C(C)(C)C)O[C@@H]2C | -3 | 0 | -1 | 25* | 0 | 2
CCCCN(CCCNC(=O)c1ccc(CS(=O)(=O)c2ccc(OC)cc2)o1)Cc1ccccc1 | 9 | 11 | 1 | -5 | nt | nt
Cc1ccc(C)c(OCCC(=O)OCC(=O)Nc2cccnc2Cl)c1 | -19 | 3 | 1 | -7 | nt | nt
Cc1ccc(NC(=O)COC(=O)C2CSC3(C)CCC(=O)N23)c(C)c1 (stereo not given) | 4 | -2 | -2 | 2 | nt | nt
Cc1cc(C)nc(N/N=C/C2=C(N3CCOCC3)C(=C\c3ccc(Cl)cc3)/CC2)n1 | 10 | -6 | 5 | -3 | nt | nt
COC(=O)C1CCN(C(c2cccs2)c2sc3nc(C)nn3c2O)CC1 (stereo not given) | 7 | 10 | -2 | 19* | 1 | 2
COCOCCn1cc(CN2CCS(=O)(=O)N(Cc3ccc(-c4ccc(F)nc4)cc3)C(CC(C)C)C2=O)nn1 (stereo not given) | 12 | -2 | 3 | -1 | nt | nt
C=CCn1c(SCC(N)=O)nc2scc(-c3ccc(C)o3)c2c1=O | -14 | 10 | -5 | 14* | 2 | 0
O=C1CC(c2ccc(S(=O)(=O)N3CCN(c4ccccc4)CC3)cc2)CN1 (stereo not given) | 4 | 0 | 2 | 32* | 6 | 1
CCOc1ccc(NC(=O)CNC(=O)c2ccc(OC)cc2)cc1 | -3 | 3 | -4 | -3 | nt | nt
CCOc1ccc(OCC)c(NC(=O)C2CCCN(S(=O)(=O)c3cccs3)C2)c1 (stereo not given) | -14 | 6 | 5 | 5 | nt | nt
c1ccc(-c2nc(NC3CCCC3)c3ccccc3n2)cc1 | -19 | -1 | 7 | 0 | nt | nt
C#CCN(C[C@@H]1[C@@H](OC(=O)NCC2CCCCC2)[C@@H](OC(=O)NCC2CCCCC2)CN(C(=O)OC(C)C)N1C(=O)OC(C)C)S(=O)(=O)c1ccc(C)cc1 | 0 | -2 | -3 | -3 | nt | nt
CCC(=O)Nc1c(C#N)c2nc3ccccc3nc2n1-c1ccc(C)cc1 | -6 | -7 | -1 | -3 | nt | nt
Cc1ccc(-c2cc(C(=O)N/N=C/c3cccnc3)c3ccccc3n2)cc1C | -12 | 3 | 2 | 0 | nt | nt
COc1ccc(C(CCNCc2ccc(N(C)C)cc2)c2ccccc2)cc1 (stereo not given) | -2 | 0 | -3 | 1 | nt | nt
Cc1nn(CCc2n[nH]c(=S)n2-c2ccc(F)cc2)c(C)c1[N+](=O)[O-] | 3 | 0 | -2 | 73* | 8 | 2
CCOCCCN(C(=O)c1snc(C(N)=O)c1N)C(C(=O)NC(C)(C)C)c1ccc(Cl)cc1 (stereo not given) | -9 | -1 | 5 | 1 | nt | nt
COc1cc(OC)c(-c2c3cc(O)c(=O)cc-3oc3cc(O)c(O)cc23)cc1OC | -5 | -3 | 84* | 15* | -38 | -10
O=c1[nH]cnc2c1ncn2[C@H]1CC[C@@H](CO)O1 | -2 | 23* | 3 | 38* | 7 | 2
